# bCat KO growth – primary screen for growth suppressors in beta-catenin knockout HCT116 cells (colon tumor, human) | HCT116 beta-catenin knockout viability, CellTiter-Glo, 60 h; stronger effect = lower value | viability, % at 10 µM | 140,000 tested, 1.5% active;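 active = viability at or under a set limit, the compound median less 4 SD, cut at about 6% in these data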;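 also: 0% = Hyamine 1622 control at 20 µM and 100% = untreated cell control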
# Fibroblast inh – antiproliferative effect on LL 47 fibroblasts – human, LL 47 cells, CellTiter-Glo luminescence, primary screen; viability, % at 10 µM; 85,000 tested, 1.1% active; AID 719, 2007; LL 47 human lung fibroblast viability, ATP luminescence; stronger effect = lower value;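 active = viability at or below 50% in the single dose screen; inactive = viability above 50%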;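 also: compound exposure lasted 72 h before the ATP readout; 100% = median luminescence of untreated cell-only wells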
#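 material = human LL 47 lung fibroblast cells | dosing = compounds added from tenfold dosing solution, 0.1% DMSO final | timing = overnight cell rest, 72 h compound treatment at 37 °C | measured by = CellTiter-Glo luminescence measuring cellular ATP | evaluation = % viability versus median cells-only luminescence | control set = cell-only wells, no compound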
# HCT116 PTEN-null – growth suppression of PTEN-null HCT116, primary screen, cell-based, CellTiter-Glo; HCT116 PTEN-null viability, 60 h; stronger effect = lower value; viability, % at 10 µM; 140,000 tested, 1.2% active; AID 827, 2007;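 active = viability at or below a set limit, 4 SD under the median of all tested compounds, cut at about 3.7% in these data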;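 also: PTEN knockout HCT116 line with beta catenin targeted HCT116 as companion control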
# HUVEC prolif 384 – inhibitors of HUVEC proliferation, primary screen, cell-based, 384-well; CellTiter-Glo luminescence, 72 h; stronger effect = lower value; viability, % at 10 µM (by protocol); 86,000 tested, 1.1% active; AID 648, 2007;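 active = viability at or below 30%; inactive = viability above 30%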;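 also: 100% = median luminescence of DMSO-only cell control wells on each plate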
# H69AR inhibit – proliferation blockers of H69AR lung cancer cells, primary screen, cell-based, human, 86K library. H69AR lung tumor viability, ATP luminescence, 72 h; stronger effect = lower value. viability, % at 10 µM. 85,000 tested, 6% active. AID 598, 2007;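 active = viability at or below 40%; inactive = viability above 40%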;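 also: multidrug resistant small cell line overexpressing MRP-1 efflux transporter; 100% = mean luminescence of untreated control wells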
# * = called active by the depositor; / = not tested or not shown. The sample as a whole holds a higher share of hits than the screen did.
SMILES,bCat KO growth,Fibroblast inh,HCT116 PTEN-null,HUVEC prolif 384,H69AR inhibit
O=C1c2cccc3c(N4CCCCC4)ccc(c23)C(=O)N1c1ccccn1,66,/,66,/,/
N#Cc1c(NC(=O)c2cc(C3CC3)on2)sc2c1CCC2,37,99,36,61,33*
Cc1cccc(OCC(=O)Nc2cc(C)ccc2O)c1,87,95,95,82,24*
CCOC(=O)c1ccc(Nc2nc(C)cc(=O)[nH]2)cc1,86,112,85,96,88
CCSc1nnc(NC(=O)C(NC(=O)c2ccc(Cl)cc2)C(C)C)s1 (stereo not drawn),93,/,94,/,/
CCOc1ccc2cc(C#N)c(SCC(=O)NC(C)CC)nc2c1 (stereo not drawn),95,102,93,68,29*
CCCc1cc(-c2[nH]ncc2-c2ccc3c(c2)OCCCO3)c(O)cc1OC,63,80,62,5.5*,18*
Cc1ccc(C2CC(c3cccs3)=NN2C(=O)CSC2=NN3CCCC(=O)N=C3S2)cc1 (stereo not drawn),63,96,51,99,11*
O=C(COc1ccccc1)n1nc(-c2ccc(Cl)cc2)nc1NCc1ccco1,45,74,62,58,12*
COC(=O)c1c(NC(NC(=O)C(C)C)C(Cl)(Cl)Cl)sc2c1CCC2 (stereo not drawn),66,/,66,/,/
Cc1nc2ccccc2c(=O)n1NC(=O)Cc1ccccc1,/,104,/,98,101
CCCCOc1ccc(Br)cc1CSC(=N)N,11,/,12,/,/
CCOC(=O)C1=C(C)OC(N)=C(C#N)C1c1c(C)nn(-c2ccccc2)c1Cl (stereo not drawn),96,92,93,84,/
C=CCN1C(=Nc2cccnc2)SCC1(O)c1ccc(C)cc1 (stereo not drawn),20,86,27,1.8*,34*
O=c1oc2cc(Oc3ccc(C(F)(F)F)cc3[N+](=O)[O-])ccc2c2c1CCCC2,86,/,77,/,/
Cc1cc(C)n2nc(SCc3cc(=O)n4c(C)cccc4n3)nc2n1,/,95,/,100,88
Cc1onc(-c2c(Cl)cccc2Cl)c1C(=O)N1CCCc2ccccc21,27,77,23,68,12*
COc1ccc(-c2cc(C(=O)OCC(=O)Nc3cc(C)on3)c3ccccc3n2)cc1OC,81,/,92,/,/
Cn1c(CCN2CCCCC2)nc2cc(NS(=O)(=O)c3ccc(Cl)cc3)ccc21,13,100,16,104,9.8*
COc1cc(N=c2c([N+](=O)[O-])nn(-c3ccc4c(c3)OCCO4)n2O)cc(OC)c1,0.8*,/,0.3*,/,/
CCOc1cc(-c2cc(-c3ccc(C)o3)nc(N)c2C#N)ccc1O,60,83,58,52,12*
O=C1c2ccccc2C(=O)c2c1oc(C(F)(F)F)c2C(=O)c1ccccc1,2.0*,3.1*,1.8*,3.5*,0.7*
CCOC(=O)Nc1ccc2c(c1)N(C(=O)N1CCN(C)CC1)c1ccccc1S2,85,83,86,69,103
CCCC(=O)C1=C(O)C(C(=O)OC)C(C)(C)CC1=Nc1ccc(N)cc1 (stereo not drawn),89,97,87,95,81
Oc1cccc2ccc[n+](CC(O)Cn3c4ccccc4c4ccccc43)c12 (stereo not drawn),62,/,67,/,/
SMILES,bCat KO growth,Fibroblast inh,HCT116 PTEN-null,HUVEC prolif 384,H69AR inhibit
O=C(CSc1nnc(COc2ccccc2)n1Cc1ccco1)c1ccc(F)cc1,88,83,84,91,39*
COC(=O)c1ccc2c(=O)n(CC3CCCO3)c(SCC(=O)Nc3ccccc3OC)nc2c1 (stereo not drawn),77,113,66,86,83
Cc1sc2nc(CN3CCOCC3)nc(NS(=O)(=O)c3ccccc3)c2c1C,99,105,97,94,89
COc1ccc(C(=O)C(CCCCC(CN(C)C)C(=O)c2ccc(OC)cc2)CN(C)C)cc1 (stereo not drawn),18,/,18,/,/
COc1cccc(C(=O)Nc2ccc3nc(N4CCOCC4)cc(C)c3c2)c1,91,101,91,79,47
Cc1ccc(OCCn2cc(/C(N)=N/O)c3ccccc32)cc1C,71,89,73,88,35*
CCCc1nc2oc3c(N4CCNCC4)ncnc3c2c2c1CCCC2,/,84,/,67,7.0*
c1ccc(-c2cc(-c3nc(-c4cccnc4)no3)c3ccccc3n2)cc1,/,107,/,83,12*
CCCCc1ccc(-c2csc(/C(C#N)=C\c3ccc(C)o3)n2)cc1,95,/,87,/,/
CCCCOc1ccc(C(=O)NNC(=S)NC(=O)CC)cc1,4.5*,/,5,/,/
Cc1ccc(CNC(=O)c2cnccn2)cc1,93,/,102,/,/
Cc1c(C(=O)NCCC2=CCCCC2)oc2ccc(S(=O)(=O)N3CCOCC3)cc12,26,62,14,53,10*
C[C@@H]1NC(=O)c2cc([N+](=O)[O-])cc(I)c2OCC[C@@H](C(N)=O)NC(=O)[C@H](CCC(=O)O)NC1=O,91,/,101,/,/
Oc1c(C(Nc2ccccn2)c2cccnc2)cc(Cl)c2cccnc12 (stereo not drawn),3.6*,/,4,/,/
Cc1ccc(O)c(-c2cc(-c3cccc(F)c3)n[nH]2)c1,40,82,47,28*,0.6*
COc1cc(C(=O)O/N=C2\C=CC(=O)C(C)=C2)cc(OC)c1OC,1.5*,/,1.4*,/,/
COc1ccc(Cn2c3nc4ccccc4nc3c3c(=O)n(Cc4ccco4)c(C)nc32)cc1,/,42*,/,49,4.5*
CCOc1ccc(C2/C(=C(\O)c3c(C)[nH]c(C(=O)OC)c3C)C(=O)C(=O)N2CCN(C)C)cc1 (stereo not drawn),0.7*,90,0.7*,105,92
CC(=O)Oc1cc2oc(=O)cc(C)c2cc1OC(C)=O,59,84,74,78,36*
CCCn1c(/N=C/c2cc(OC)ccc2O)nc2ccccc21,80,108,77,82,40*
Cc1ccc(C(=O)CC2(O)C(=O)N(Cc3ccccc3Cl)c3ccccc32)o1 (stereo not drawn),23,89,14,82,18*
COc1ccc(CCC(C)NC2C3CC4CC(C3)CC2C4)cc1 (stereo not drawn),84,/,87,/,/
CCOC(=O)c1ccc(NC(=S)NNC(=O)C2(C)CC2(Cl)Cl)cc1 (stereo not drawn),95,/,94,/,/
CC[C@@H](C)[C@H](NC(=O)OC(C)(C)C)c1nnc(S(=O)(=O)Cc2cc(C)ccc2C)o1,2.8*,14*,3.8*,39,0.2*
Cc1ccc(-n2nnnc2-c2ccco2)cc1,98,96,97,96,95
CCOc1cc2[nH]c(=O)n(CCC(=O)N3CCN(c4ccccc4OC)CC3)c(=O)c2cc1OCC,94,102,85,96,85
COc1cc(C(=O)N2c3ccccc3CC2C)cc(OC)c1OC (stereo not drawn),99,95,87,93,38*
CCc1nnc(NS(=O)(=O)c2ccc(NC(=O)/C=C/c3ccc(OC)cc3OC)cc2)s1,91,/,95,/,/
O=C(COc1ccccc1)Nc1nnc(-c2ccc(Cl)s2)o1,100,104,111,95,93
